The values below come from ChEMBL document CHEMBL3351461, “Discovery of novel, dual mechanism ERK inhibitors by affinity selection screening of an inactive kinase” (J Med Chem, 2014).

SMILES strings stand for the structures. Active and inactive are the calls of the source. The calls are words filed in the database; no cut-off is given here. Some results are limits rather than exact numbers.

The target in test [1] is T1, Mitogen-activated protein kinase 1 (Homo sapiens, UniProt P28482). Nature of the test: Binding to phosphorylated ERK2 (unknown origin) by temperature dependent fluorescence (TdF) assay.
T1 sequence (P28482 whole entry): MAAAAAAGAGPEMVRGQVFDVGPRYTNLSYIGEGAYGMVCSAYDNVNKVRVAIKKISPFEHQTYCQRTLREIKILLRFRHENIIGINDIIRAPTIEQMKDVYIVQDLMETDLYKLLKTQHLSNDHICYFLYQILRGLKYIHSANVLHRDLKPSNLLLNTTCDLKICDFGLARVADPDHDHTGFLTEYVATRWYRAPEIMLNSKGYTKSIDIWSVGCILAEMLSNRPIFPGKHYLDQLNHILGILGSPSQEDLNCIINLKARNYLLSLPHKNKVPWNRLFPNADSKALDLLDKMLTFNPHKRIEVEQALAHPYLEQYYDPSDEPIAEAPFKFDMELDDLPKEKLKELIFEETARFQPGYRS
Test [2] concerns the target T2, Dual specificity mitogen-activated protein kinase kinase; MEK1/2 (Homo sapiens) (UniProt P36507+Q02750). Nature of the test: Binding affinity to phosphorylated MEK (unknown origin) by temperature dependent fluorescence (TdF) assay.
The target in test [3] is T1, Mitogen-activated protein kinase 1. Nature of the test: Binding to unphosphorylated ERK2 (unknown origin) by temperature dependent fluorescence (TdF) assay.
Test [4] concerns the target Mitogen-activated protein kinase 1 (Mus musculus) (UniProt P63085). Description: Inhibition of inactive ERK2 (mouse) coupled with human MEK1 using IMAP peptide substrate after 30 mins by coupled ERK2 assay.
In test [5] the target is T1, Mitogen-activated protein kinase 1. Description: Inhibition of activated ERK2 (unknown origin) using IMAP peptide substrate after 30 mins by activated ERK2 assay. The procedure, abridged: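 IMAP fluorescence-polarization assay. Started with 1 μM substrate peptide (100 nM fluorescein-labelled) and 30 μM ATP. Run 30 min, stopped with IMAP beads, read after 30 min. N = 2.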

Test [6] addresses T2, Dual specificity mitogen-activated protein kinase kinase; MEK1/2 (Homo sapiens). Nature of the test: Binding affinity to unphosphorylated MEK (unknown origin) by temperature dependent fluorescence (TdF) assay.

Sequence of Mitogen-activated protein kinase 1 (Mus musculus) (P63085 whole entry, looked up): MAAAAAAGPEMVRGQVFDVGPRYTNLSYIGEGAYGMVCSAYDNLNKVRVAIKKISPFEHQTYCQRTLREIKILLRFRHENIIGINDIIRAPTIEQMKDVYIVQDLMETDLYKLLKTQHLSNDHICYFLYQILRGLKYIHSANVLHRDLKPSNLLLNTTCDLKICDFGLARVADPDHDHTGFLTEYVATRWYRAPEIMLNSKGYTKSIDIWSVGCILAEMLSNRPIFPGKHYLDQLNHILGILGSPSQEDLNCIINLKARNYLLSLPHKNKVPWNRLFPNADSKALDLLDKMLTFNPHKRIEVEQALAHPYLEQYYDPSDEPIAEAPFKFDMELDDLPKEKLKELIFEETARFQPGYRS
T2 sequence (P36507 whole entry, looked up): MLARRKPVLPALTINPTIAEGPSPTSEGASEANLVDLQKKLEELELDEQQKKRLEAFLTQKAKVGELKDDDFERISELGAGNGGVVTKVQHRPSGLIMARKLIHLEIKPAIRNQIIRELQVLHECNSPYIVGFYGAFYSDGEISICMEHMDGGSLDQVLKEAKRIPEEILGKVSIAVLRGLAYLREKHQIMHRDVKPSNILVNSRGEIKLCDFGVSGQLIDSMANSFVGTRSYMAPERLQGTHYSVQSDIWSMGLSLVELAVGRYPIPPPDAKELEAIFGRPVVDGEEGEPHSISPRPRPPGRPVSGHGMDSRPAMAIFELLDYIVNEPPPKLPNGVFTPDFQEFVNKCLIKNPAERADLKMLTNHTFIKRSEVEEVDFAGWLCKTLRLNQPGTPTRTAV
T2 sequence (Q02750 whole entry, looked up): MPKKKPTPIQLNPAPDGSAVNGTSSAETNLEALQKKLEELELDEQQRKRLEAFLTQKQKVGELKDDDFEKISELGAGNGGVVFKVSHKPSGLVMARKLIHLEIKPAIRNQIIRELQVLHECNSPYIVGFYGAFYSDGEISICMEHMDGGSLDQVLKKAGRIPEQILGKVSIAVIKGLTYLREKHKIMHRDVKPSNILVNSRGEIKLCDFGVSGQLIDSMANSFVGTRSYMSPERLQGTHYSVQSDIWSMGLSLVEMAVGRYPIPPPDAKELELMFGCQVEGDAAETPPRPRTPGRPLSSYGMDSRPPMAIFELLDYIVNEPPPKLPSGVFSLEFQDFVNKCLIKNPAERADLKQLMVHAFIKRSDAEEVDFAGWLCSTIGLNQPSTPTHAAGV

As to `O=C(Nc1ccc(O)c(Cl)c1)[C@@H]1CCN(CC(=O)N2CCN(c3ccc(-c4ccccc4)cc3)CC2)C1`, the Kd (commonly the equilibrium constant for the complex coming apart) turned out to be 720 nM in test [1] and 150 nM in test [3]. In addition, the outcome in test [2] and in test [6] was inactive. Also, the 50% inhibitory concentration (IC50) (usually the concentration that gives 50% inhibition) in test [4] turned out to be 5600 nM; in test [5], 4400 nM.

Take `CC(=O)c1ccc(N2CCN(C(=O)CN3CCC(C(=O)Nc4ccc(O)cc4)C3)CC2)cc1` (racemic): the Kd in test [1] turned out to be 1890 nM; in test [3] it was 1060 nM. Besides, the result in test [2] and in test [6] was inactive. The IC50 in test [4] came to 4000 nM; in test [5], 18600 nM.

Consider `CC(=O)c1ccc(N2CCN(C(=O)CN3CC[C@@H](C(=O)Nc4cc(Cl)c(O)c(Cl)c4)C3)CC2)cc1`, for which the Kd in test [1] and in test [3] was over 10000 nM each time. In addition, the outcome in test [2] and in test [6] was inactive. For the same compound, the IC50 in test [4] was over 10000 nM.

Regarding `O=C(Nc1ccc(O)c(Cl)c1)[C@@H]1CCN(CC(=O)N2CCN(c3ccc(-c4ccsc4)cc3)CC2)C1`, the Kd in test [1] turned out to be 980 nM; in test [3], 290 nM. The result in test [2] and in test [6] was inactive. The values for the half-maximal inhibitory concentration (IC50) in test [4] and in test [5] were 2100 nM and 20000 nM, respectively.

Turning to `O=C(Nc1ccc(O)c(Cl)c1)[C@@H]1CCN(CC(=O)N2CCN(c3nc4ccccc4s3)CC2)C1`, the Kd was determined as 270 nM in test [1] and 170 nM in test [3]. Further, the outcome in test [2] and in test [6] was inactive. In addition, the IC50 in test [4] was determined as 480 nM; in test [5] it was 1600 nM.

`O=C(Nc1ccc(O)cc1)C1CCN(CC(=O)N2CCN(c3cccc(Cl)c3)CC2)C1` (racemic): the Kd in test [1] is 1650 nM; in test [3], 920 nM. In addition, the result in test [2] and in test [6] was inactive. Besides, the half-inhibitory concentration (IC50) came to 3400 nM in test [4] and 12200 nM in test [5].

As to `O=C(Nc1ccc(O)c(Cl)c1)[C@@H]1CCN(CC(=O)N2CCN(c3ccc(-c4ccoc4)cc3)CC2)C1`, the figures for the Kd in test [1] and in test [3] were 330 nM and 120 nM, respectively. Besides, the outcome in test [2] and in test [6] was inactive. Moreover, the IC50 in test [4] was found to be 1400 nM; in test [5], 5500 nM.

As for `CC(=O)c1ccc(N2CCN(C(=O)CN3CC[C@@H](C(=O)Nc4ccc(O)c(F)c4)C3)CC2)cc1`, the Kd turned out to be 630 nM in test [1] and 280 nM in test [3]. The result in test [2] and in test [6] was inactive. The values for the half-inhibitory concentration (IC50) in test [4] and in test [5] were 1300 nM and 11600 nM, respectively.

Turning to `CC(=O)c1ccc(N2CCN(C(=O)CN3CCC(C(=O)Nc4ccc(O)c(Cl)c4)C3)CC2)cc1` (racemic), the Kd stood at 270 nM in test [1] and 150 nM in test [3]. The outcome in test [2] and in test [6] was inactive. Moreover, the IC50 in test [4] was 1200 nM; in test [5], 4200 nM.

In the case of `O=C(Nc1ccc(O)c(Cl)c1)[C@@H]1CCN(CC(=O)N2CCN(c3ccc(Br)cc3)CC2)C1`, the results for the Kd in test [1] and in test [3] were 2650 nM and 930 nM, respectively. The outcome in test [2] and in test [6] was inactive. The IC50 amounted to 5000 nM in test [4] and 8200 nM in test [5].

As to `CC(=O)c1ccc(N2CCN(C(=O)CN3CC[C@@H](C(=O)Nc4ccc(O)c(Br)c4)C3)CC2)cc1`, the outcome in test [2] and in test [6] was inactive. The IC50 amounted to 440 nM in test [4] and 3600 nM in test [5].

On to `O=C(NOC[C@H](O)CO)c1ccc(F)c(F)c1Nc1ccc(I)cc1F` [MIRDAMETINIB], for which the Kd in test [1] and in test [3] was over 10000 nM each time. Also, the IC50 is 25 nM in test [4] and over 40000 nM in test [5].

Consider `CC(=O)c1ccc(N2CCN(C(=O)CN3CC[C@@H](C(=O)Nc4ccc(O)c(C)c4)C3)CC2)cc1`, for which the result in test [2] and in test [6] was inactive. The figures for the IC50 in test [4] and in test [5] were 4200 nM and 2500 nM, respectively.

For the compound `O=C(Nc1ccc(O)c(Cl)c1)[C@@H]1CCN(CC(=O)N2CCN(c3cccc(Cl)c3)CC2)C1`, the Kd came to 150 nM in test [1] and 70 nM in test [3]. The result in test [2] and in test [6] was inactive. Also, the half-maximal inhibitory concentration (IC50) was 700 nM in test [4] and 2100 nM in test [5].

`CC(=O)c1ccc(N2CCN(C(=O)CN3CC[C@@H](C(=O)Nc4ccc(O)cc4Cl)C3)CC2)cc1`: the Kd in test [1] and in test [3] was over 10000 nM each time. Besides, the result in test [2] and in test [6] was inactive. The half-inhibitory concentration (IC50) in test [4] worked out at 12700 nM; in test [5], 50000 nM.

With `CC(=O)c1ccc(N2CCN(C(=O)CN3CC[C@H](C(=O)Nc4ccc(O)c(Cl)c4)C3)CC2)cc1`, the results for the Kd in test [1] and in test [3] were 870 nM and 360 nM, respectively. Besides, the result in test [2] and in test [6] was inactive. Besides, the figures for the IC50 in test [4] and in test [5] were 3600 nM and 32000 nM, respectively.
